Bioassay records as filed in PubChem.
Cneo AK release: Cryptococcus neoformans cell lysis inducers, primary screen, AK release luminescence, single concentration. C. neoformans lysis, adenylate kinase release luminescence, 4 h; normalised: neutral wells 0, clomiphene wells 100. lysis activity, % at 15 µM. hit rate 0.2% among 360,000. AID 651654, 2012;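 active = mean lysis activity across replicates of at least 80%, whatever share of replicates individually reach that level; inactive = mean lysis activity below 80%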
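Assay system: C. neoformans cells. Amount: yeast cell density of 5 × 10^6 cells/mL. Technique: AK luminescence. Buffer or medium: YPD. Times: static 4 h at 37 °C with compound, 1 h detection. Dosing: single-point compound dose. Read-out: lysis from increased AK signal.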
Xi reactivation: activators of inactive X chromosome reactivation, primary screen, imaging, XiGFP fibroblasts, GFP high-content imaging, set 2. XiGFP mouse fibroblasts, % GFP-positive cells imaging, 3 d; cells co-treated with 5-aza-dC sensitizer; scaled so ellipticine positive control = 100%. activation, % at 7.58 µM. hit rate 0.055% among 360,000;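 active = mean normalized replicate activation at least 10% and every replicate at or above 10%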
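System: 68-5-11 XiGFP fibroblast line; Timing: 3 days compound exposure; Compound dosing: one concentration, pinned; Benchmarks: positive control ellipticine, 6 µM final; Buffer or medium: DMEM containing 5-aza-dC.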
CFTR F508del cor: F508del CFTR correction, initial screen, CFBE line, single point | activity (quench increase), % at 7.58 µM | CFBE cells, YFP halide quenching; stimulated with forskolin plus potentiator P3; % fluorescence drop versus neutral controls | hit rate 0.36% among 350,000 | AID 720511, 2013;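 active = mean added fluorescence quench of at least 8% versus neutral control, with both replicates also reaching 8%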;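 note: cells transiently co-express mutant CFTR-F508del with the halide-sensitive YFP; corrector assay measuring rescue of mutant channel to the surface after 24 h compound exposure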
PGC1a acetyl inh: inhibitors of PGC1a acetylation signal, primary screen, cell-based, U2OS, AlphaScreen, inhibitor mode; AID 651687, 2012; inhibition, % at 15.6 µM; AlphaScreen anti-acetyl-lysine; with virally co-expressed GCN5 acetyltransferase; hit rate 0.17% among 350,000;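 active = every replicate shows inhibition of at least 40%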
DENV2 CPE: inhibitors of DENV2 cytopathic effect, primary screen, cell-based, plate reader, single concentration | DENV2-infected cells, cytopathic effect rescue | CPE inhibition, % at 9.99 µM | hit rate 1.7% among 350,000; in the data active = CPE inhibition above about 20%, passing the limit was not always enough; tested in BHK-21 cells
FN deposition inh: inhibitors of fibronectin matrix deposition, primary screen, AH1F cells, Alexa488-fibronectin fluorescence, plate reader; AH1F fibroblasts, overnight; inhibition, % at 12.6 µM; hit rate 0.086% among 350,000; AID 743247, 2014;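 active = mean inhibition across replicates of 30% or more, regardless of how many single replicates reach that level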
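test system = AH1F fibroblasts assembling fluorescent fibronectin matrix | quantity = 10000 AH1F cells per well | buffer or medium = DMEM plus 2% serum, read in PBS | doses = single dose, pinned | incubation = 1 h cell attachment, overnight exposure to compound and label | detection = fluorescence at 485 nm excitation, 525 nm emission | read-out basis = inhibition from reduced deposited-fibronectin fluorescence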
Large screens that a line does not name were inactive; ! = repeats disagree. Rows were chosen to be rich in hits. Some 1.9% of all compounds tested hit in one or more screens of this group.

CO[C@H](CN(C)S(=O)(=O)c1ccc(C)cc1)[C@@H](C)CN(C(=O)Nc1ccccc1F)[C@@H](C)CO	none
Cc1ccc(N2C(=O)c3cccc4c(N)ccc(c34)C2=O)c2cccnc12	Xi reactivation 116
COc1ccccc1NC(=O)N[C@@H]1CC[C@@H](CCn2cc(-c3ccccc3)nn2)O[C@H]1CO	none (no result: FN deposition inh)
O=C(CSc1nnc(-c2ccccc2)n1-c1ccc(Cl)cc1)N/N=C/c1ccccc1C(=O)O	PGC1a acetyl inh 45
C[C@H](CO)N1C[C@H](C)[C@H](CN(C)Cc2ccc(C(=O)Nc3ccccc3N)cc2)Oc2c(NC(=O)Nc3ccc(F)cc3)cccc2C1=O	DENV2 CPE 36 (no result: Cneo AK release)
CCCC#Cc1ccc2c(c1)O[C@@H](CN(C)CC1CCCC1)[C@H](C)CN([C@H](C)CO)S2(=O)=O	DENV2 CPE 60 (no result: Cneo AK release, FN deposition inh)
COc1ccc(CNC(=O)CSc2nc3ccc(C)cc3[nH]2)cc1	none
C/C=C/c1cnc2c(c1)C(=O)N([C@@H](C)CO)C[C@@H](C)[C@H](CN(C)Cc1ccc(F)cc1)O2	DENV2 CPE inconclusive (no result: FN deposition inh)
COCCNC(=O)C[C@@H]1C[C@@H]2c3cc(NC(=O)C4CCOCC4)ccc3O[C@@H]2[C@@H](CO)O1	Cneo AK release 98
Cc1cccc(N2CCN(S(=O)(=O)c3cn(C)cn3)CC2)c1C	FN deposition inh 43
C[C@H]1CN([C@@H](C)CO)C(=O)Cc2cc(NC(=O)Nc3ccc(F)cc3)ccc2O[C@H]1CN(C)S(=O)(=O)c1cccs1	none
Cc1ccc(S(=O)(=O)N2CCN(C(=O)C(O)c3ccccc3)CC2)cc1 (configuration not stated)	DENV2 CPE 37 (no result: Cneo AK release, PGC1a acetyl inh)
C[C@H](CO)N1C[C@H](C)[C@H](CN(C)Cc2ccc3c(c2)OCO3)Oc2ccc(NC(=O)CCCCCC(=O)Nc3ccccc3N)cc2CC1=O	DENV2 CPE 25 (no result: FN deposition inh)
C(=Nn1cnnc1)c1ccc2c(c1)CCC2	Cneo AK release 82, DENV2 CPE inconclusive
N#Cc1ccc(-c2ccc3c(c2)[C@@H]2[C@@H](CCN2S(=O)(=O)c2cccc(F)c2)[C@H](CO)N3)cc1	DENV2 CPE 34, FN deposition inh 31
Cc1ccc(S(=O)(=O)N(C)C[C@H]2Oc3c(NC(=O)Nc4ccccc4)cccc3C(=O)N([C@H](C)CO)C[C@@H]2C)cc1	none (no result: FN deposition inh)
COc1ccc2c3c(n(C)c2c1)[C@@H](CO)N(C(=O)Cc1ccccc1)CC31CN(C(C)=O)C1	none (no result: Cneo AK release, FN deposition inh)
C[C@@H]1CN([C@@H](C)CO)C(=O)c2cc(C3=CCCCC3)cnc2O[C@H]1CN(C)C(=O)Cc1cccnc1	Cneo AK release 110
C[C@@H]1CCCCO[C@@H](CN(C)C(=O)Nc2ccc3c(c2)OCO3)[C@@H](C)CN([C@H](C)CO)C(=O)c2cc(NC(=O)Nc3cccc4ccccc34)ccc2O1	Cneo AK release 105 (no result: DENV2 CPE)
C[C@H](CO)N1C[C@H](C)[C@@H](CN(C)C(=O)Nc2ccccc2)Oc2ccc(NS(=O)(=O)c3ccc(Cl)cc3)cc2CC1=O	DENV2 CPE 58 (no result: FN deposition inh)
CCNC(=O)C[C@H]1CC[C@@H]2[C@H](COc3ccc(NC(=O)NC(C)C)cc3C(=O)N2C)O1	DENV2 CPE 40.9
C[C@H](CO)N1C[C@H](C)[C@@H](CN(C)Cc2ccccc2)Oc2ccc(NC(=O)NC3CCCCC3)cc2CC1=O	none (no result: PGC1a acetyl inh, FN deposition inh)
CCCC#Cc1ccc([C@@H]2[C@H]3CN(C(=O)Nc4ccc(F)cc4)CC(=O)N3[C@H]2CO)cc1	DENV2 CPE 42 (no result: Cneo AK release, FN deposition inh)
CO[C@@H]1CN(C)C(=O)c2cc(NS(=O)(=O)c3ccc(C)cc3)ccc2OC[C@@H](C)N(C)C[C@H]1C	none
COc1ccc(Nc2ccc(S(=O)(=O)N3CCCCC3)cc2[N+](=O)[O-])cc1	none (no result: CFTR F508del cor, PGC1a acetyl inh, DENV2 CPE)
O=C(N[C@H]1CC[C@@H](CCNC(=O)C2CCCC2)O[C@H]1CO)c1ccncc1	none (no result: FN deposition inh)
CNC(=O)C[C@@H]1CC[C@@H]2[C@H](COC[C@@H](O)CN2C(=O)c2ccc3c(c2)OCO3)O1	none
